These results are taken from ChEMBL document CHEMBL1914440, “Discovery of potent, selective, and orally bioavailable alkynylphenoxyacetic acid CRTH2 (DP2) receptor antagonists for the treatment of allergic inflammatory diseases” (J Med Chem, 2011).

A short description of data set [1]: Half life in BALB/c mouse at 5 mg/kg, po by LC/MS/MS analysis. Format: ADME, organism-based. Also noted: dose 5 mg/kg, route oral. The settings on record: in vivo.
Data set [2] is described as follows: Intrinsic clearance in human liver microsomes assessed per mg of protein at 1 uM by LC/MS/MS analysis. Format: ADME, Microsome. (Microsomes from liver hold many membrane-bound enzymes, among them those of drug oxidation.)
Data set [3] concerns Mus musculus. Briefly: Antiinflammatory activity in BALB/c mouse model assessed as inhibition of ovalbumin-induced eosinophil accumulation in bronchoalveolar lavage fluid at 3 mg/kg, po administered 1 hr prior to and 7 hrs after ovalbumin challenge for 3 days measured 8 hrs after final dose by cell counting. The format is functional. The settings on record: Lung. The method, boiled down: (§1)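 Compound given by oral gavage 1 h before and 7 h after each challenge. BAL taken 8 h after the last challenge. Total cells counted by hemocytometer; eosinophils counted on DiffQuik-stained cytospins. Reported as mean % inhibition ± SEM.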

Data set [4] can be described thus: Percentage unbound in mouse plasma. The format is ADME, cell-free.
The target of data set [5] is T1, Prostaglandin D2 receptor (Homo sapiens, UniProt Q13258).
T1 sequence (Q13258 whole entry): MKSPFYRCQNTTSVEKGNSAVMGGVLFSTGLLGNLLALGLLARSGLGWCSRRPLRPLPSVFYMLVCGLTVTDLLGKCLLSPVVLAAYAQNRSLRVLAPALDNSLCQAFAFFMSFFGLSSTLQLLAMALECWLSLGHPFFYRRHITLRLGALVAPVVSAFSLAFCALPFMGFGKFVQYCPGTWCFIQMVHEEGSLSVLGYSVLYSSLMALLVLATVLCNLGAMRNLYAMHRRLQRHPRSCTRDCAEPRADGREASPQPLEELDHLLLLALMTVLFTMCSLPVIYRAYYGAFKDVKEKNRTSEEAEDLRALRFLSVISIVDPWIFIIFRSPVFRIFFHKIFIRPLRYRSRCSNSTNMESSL
Briefly: Antagonist activity at DP1 by cAMP functional assay. A digest of the protocol: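 DP1 functional antagonism measured in a cAMP assay.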

Data set [6] is described as follows: Apparent permeability across human Caco2 cells at 1 uM after 2 hrs by LC/MS/MS analysis. Format: ADME, cell-based. The settings on record: Caco-2. Background: Caco-2 cells form a polarised layer with tight junctions and transporters.
For data set [7], the target named is Aldo-keto reductase family 1 member B1 (Homo sapiens, UniProt P15121). Kind of data set: Antagonist activity at AR. The format is functional.
Data set [8] deals with Mus musculus. Briefly: Antiinflammatory activity in BALB/c mouse model assessed as inhibition of ovalbumin-induced eosinophil accumulation in bronchoalveolar lavage fluid at 30 mg/kg, po administered 1 hr prior to and 7 hrs after ovalbumin challenge for 3 days measured 8 hrs after final dose by cell counting. The format is functional. The settings on record: Lung. The method, boiled down: as §1

A short description of data set [9]: Solubility of the compound at pH 1.2. The settings on record: buffer. Format: physicochemical.
Data set [10] is described as follows: Percentage unbound in human plasma. Format: ADME, cell-free.
In data set [11] the target is T2, Prostaglandin D2 receptor 2 (Homo sapiens, UniProt Q9Y5Y4).
T2 sequence (Q9Y5Y4 whole entry): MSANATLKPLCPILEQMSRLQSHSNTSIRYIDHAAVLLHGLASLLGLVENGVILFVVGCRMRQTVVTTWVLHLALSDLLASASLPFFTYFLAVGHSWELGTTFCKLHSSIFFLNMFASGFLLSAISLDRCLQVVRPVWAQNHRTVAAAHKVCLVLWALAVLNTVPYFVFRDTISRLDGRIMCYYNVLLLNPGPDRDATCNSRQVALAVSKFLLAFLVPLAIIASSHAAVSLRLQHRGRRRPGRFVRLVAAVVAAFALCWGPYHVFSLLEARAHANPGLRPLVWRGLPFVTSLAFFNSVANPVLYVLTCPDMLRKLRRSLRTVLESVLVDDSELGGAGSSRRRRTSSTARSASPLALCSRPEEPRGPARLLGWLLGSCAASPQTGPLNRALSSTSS
Briefly: Displacement of [3H]PGD2 from human CRTH2 expressed in chinese hamster CHO cells by liquid scintillation counting. Format: cell-based. A digest of the protocol: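 Scintillation proximity competition assay: 2–5 μg human CRTH2 cell membranes, 1.5 nM [3H]PGD2, WGA-SPA beads, 10 mM HEPES/KOH pH 7.4, 10 mM MnCl2, protease inhibitors, 1% DMSO; 90 min, room temperature, shaking. Nonspecific binding defined with 1 μM PGD2. Ki by Cheng–Prusoff, mean of ≥3 independent dose–response experiments.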
In general terms: Loss of bound radioactivity is the signal in a displacement assay; it reports binding, not function.

The nature of data set [12]: Oral bioavailability in BALB/c mouse at 5 mg/kg by LC/MS/MS analysis. The format is ADME, organism-based. The settings on record: in vivo. The method, boiled down: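 Mouse PK after a 5 mg/kg oral dose.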
Data set [13] relates to Mus musculus. Briefly: Antiinflammatory activity in BALB/c mouse contact hypersensitivity model assessed as inhibition of FITC-mediated ear swelling at 3 mg/kg, po administered 1 hr prior to and 7 hrs after the FITC-challenge measured 24 hrs after final dose. The format is functional. A digest of the protocol:
(§2)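 Female 9-week-old BALB/c mice sensitized on days 0 and 1 with 0.5% FITC in acetone/dibutyl phthalate (sham group: vehicle only). Right ear challenged on day 6 with 0.5% FITC. Compound given by oral gavage 1 h before and 7 h after challenge. Ear thickness measured before and 24 h after challenge. Reported as mean % inhibition ± SEM.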

The subject of data set [14] is Mus musculus. Briefly: Antiinflammatory activity in BALB/c mouse model assessed as inhibition of ovalbumin-induced eosinophil accumulation in bronchoalveolar lavage fluid at 10 mg/kg, po administered 1 hr prior to and 7 hrs after ovalbumin challenge for 3 days measured 8 hrs after final dose by cell counting. Format: functional. The settings on record: Lung. A digest of the protocol: as §1

Data set [15] concerns the target T2, Prostaglandin D2 receptor 2. Briefly: Antagonist activity human CRTH2 expressed in chinese hamster CHO cells assessed as inhibition of PGD2-induced [35S]GTPgamma binding by liquid scintillation counting. The format is functional, cell-based. A digest of the protocol: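 10 μg human CRTH2 membranes in 20 mM HEPES/KOH pH 7.4, 10 mM MgCl2, 10 μg/mL saponin, 3 μM GDP, 150 mM NaCl, 2% DMSO, 30 °C. Preincubated 10 min, then 0.15 nM [35S]GTPγS for 30 min; stopped by centrifugation. Antagonism tested against 80 nM PGD2. Nonspecific binding with 10 μM GTPγS. Run without BSA.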

Data set [16] is described as follows: Clearance in BALB/c mouse at 5 mg/kg, po by LC/MS/MS analysis. The format is ADME, organism-based. Also noted: dose 5 mg/kg, route oral. The settings on record: in vivo.
Data set [17] is described as follows: Percentage unbound in rat plasma. The format is ADME, cell-free.
Data set [18] can be described thus: Half life in BALB/c mouse at 1 mg/kg, iv by LC/MS/MS analysis. The settings on record: in vivo. Format: ADME, organism-based. Also noted: dose 1 mg/kg, route intravenous.
Data set [19] is described as follows: Intrinsic clearance in rat liver microsomes assessed per mg of protein at 1 uM by LC/MS/MS analysis. The format is ADME, Microsome.
Data set [20] has as its system Mus musculus. Briefly: Antiinflammatory activity in BALB/c mouse contact hypersensitivity model assessed as inhibition of FITC-mediated ear swelling at 30 mg/kg, po administered 1 hr prior to and 7 hrs after the FITC-challenge measured 24 hrs after final dose. Format: functional. A digest of the protocol: as §2
A short description of data set [21]: AUC in BALB/c mouse at 5 mg/kg, po by LC/MS/MS analysis. Also noted: dose 5 mg/kg, route oral. Format: ADME, organism-based. The settings on record: plasma.
The test system of data set [22] is Mus musculus. Briefly: Antiinflammatory activity in BALB/c mouse contact hypersensitivity model assessed as inhibition of FITC-mediated ear swelling at 10 mg/kg, po administered 1 hr prior to and 7 hrs after the FITC-challenge measured 24 hrs after final dose. Format: functional. A digest of the protocol: as §2
Data set [23] addresses Prostaglandin E2 receptor EP2 subtype (Homo sapiens) (UniProt P43116). Kind of data set: Inhibition of EP2 receptor at 10 uM. A digest of the protocol:
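Selectivity screen: panel of 50 receptor and ion-channel targets, tested at 10 μM; EP2 by binding assay; GABA-gated Cl− channel from rat. Result expressed as % inhibition.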

Data set [24] deals with T1, Prostaglandin D2 receptor. Briefly: Binding affinity to DP1.
The target in data set [25] is T3, Prostaglandin D2 receptor 2 (Mus musculus, UniProt Q9Z2J6).
T3 sequence (Q9Z2J6 whole entry): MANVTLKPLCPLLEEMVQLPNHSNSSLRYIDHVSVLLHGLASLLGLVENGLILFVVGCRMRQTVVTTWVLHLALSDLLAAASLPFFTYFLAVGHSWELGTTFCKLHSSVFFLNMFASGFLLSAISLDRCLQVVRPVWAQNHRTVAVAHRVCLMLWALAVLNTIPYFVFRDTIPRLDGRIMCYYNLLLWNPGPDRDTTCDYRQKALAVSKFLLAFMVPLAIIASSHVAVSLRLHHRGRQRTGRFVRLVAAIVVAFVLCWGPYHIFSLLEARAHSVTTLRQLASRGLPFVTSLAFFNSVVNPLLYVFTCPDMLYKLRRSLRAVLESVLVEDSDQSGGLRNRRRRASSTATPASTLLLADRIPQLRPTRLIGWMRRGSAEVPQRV
Kind of data set: Displacement of [3H]PGD2 from mouse CRTH2 expressed in human HEK cells by liquid scintillation counting. The format is cell-based, HEK293. A digest of the protocol:
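Mouse CRTH2 cDNA stably expressed in HEK293(EBNA) cells (hygromycin-selected) and membranes made by nitrogen cavitation. SPA competition uses 2–5 μg membranes, 1.5 nM [3H]PGD2, HEPES/KOH pH 7.4 with 10 mM MnCl2, 1% DMSO, 90 min at room temperature. Nonspecific binding defined with 1 μM PGD2. Ki by Cheng–Prusoff, ≥3 independent experiments.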

The nature of data set [26]: Solubility of the compound at pH 7.4. The format is physicochemical. The settings on record: buffer.
Data set [27] relates to Mus musculus. Briefly: Antiinflammatory activity in BALB/c mouse contact hypersensitivity model assessed as inhibition of FITC-mediated ear swelling at 5 mg/kg, ip administered 1 hr prior to and 7 hrs after the FITC-challenge measured 24 hrs after final dose.
For data set [28], the system named is Mus musculus. Kind of data set: Antiinflammatory activity in BALB/c mouse model assessed as inhibition of ovalbumin-induced eosinophil accumulation in bronchoalveolar lavage fluid at 1 mg/kg, ip administered 1 hr prior to and 7 hrs after ovalbumin challenge for 3 days measured 8 hrs after final dose by cell counting. The format is functional. The settings on record: Lung, route intraperitoneal. The method, boiled down:
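BALB/c mice were immunised with ovalbumin ip on days 0 and 7, then challenged with aerosolised ovalbumin for 30 min on days 15, 16 and 17. Bronchoalveolar lavage was done 8 h after the last challenge. Total cells were counted by haemocytometer, and eosinophils by differential count on DiffQuik-stained cytospins. Results are given as % inhibition, mean ± SEM.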

In brackets after ≈: the same amount, converted by molar mass. Activity calls are given as the source filed them. The rule behind the calls is not given here.

Sequence of Prostaglandin E2 receptor EP2 subtype (Homo sapiens) (P43116 whole entry): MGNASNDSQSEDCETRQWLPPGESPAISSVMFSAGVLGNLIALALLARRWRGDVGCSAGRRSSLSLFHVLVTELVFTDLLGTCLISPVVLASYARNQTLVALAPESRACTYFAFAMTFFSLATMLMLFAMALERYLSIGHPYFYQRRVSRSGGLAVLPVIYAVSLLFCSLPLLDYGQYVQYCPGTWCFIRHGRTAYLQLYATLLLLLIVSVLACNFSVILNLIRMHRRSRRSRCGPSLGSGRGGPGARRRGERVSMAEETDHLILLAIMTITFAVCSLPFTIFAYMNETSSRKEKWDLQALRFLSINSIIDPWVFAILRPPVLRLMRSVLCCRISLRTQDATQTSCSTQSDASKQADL

As usually defined, the half-life is the time in which the quantity being followed falls by half. A word on the microsomal CLint: it is a measure of how fast metabolising enzymes remove a compound, apart from limits set by blood flow. Read a high microsomal CLint as rapid turnover. As a reminder, the inhibition in vivo is the drop in the measured response relative to a control, in per cent. For orientation: fraction unbound means the share of the substance not bound to proteins or other matrix. The low end stands for extensive binding, the high end for weak binding. The term IC50 denotes the midpoint of a concentration-inhibition curve. The Papp is the rate of passage across a membrane or cell layer, normalised by area and donor concentration. The solubility is how much of the substance goes into solution per volume. The low end stands for little dissolved substance, the high end for much dissolved substance. The term Ki denotes the dissociation constant of the complex between target and ligand, obtained from inhibition or displacement. A low value points to a stronger hold on the target. The term bioavailability denotes dose-corrected exposure relative to a reference, in per cent. What is called CL/F is the apparent clearance, not corrected for the fraction that reaches the circulation. Broadly, the AUC is concentration integrated over time. A word on the inhibition: it is how much of the control response was suppressed. Take `CCCS(=O)(=O)c1ccc(C)c(C#Cc2cc(Cl)ccc2OCC(=O)O)c1`: the half-life in data set [1] was 3.9 h; in [18], 1.7 h. For the same molecule, the microsomal CLint at 1 µM in [2] and in data set [19] was < 10 µL/min/mg in each case. In addition, the inhibition in vivo at 3 mg/kg in the data set on Mus musculus [3] came out at 29%; in the data set with Mus musculus [13], 23%. Besides, the fraction unbound is 0.008 in data set [4], 0.004 in data set [10] and 0.004 in [17]. The figures for the IC50 in data set [5], in data set [7] and in data set [15] were 10 µM, 0.172 µM and 0.007 µM, respectively. Moreover, the Papp at 2 h, 1 µM in data set [6] amounted to 5.2 ×10⁻⁶ cm/s. The inhibition in vivo at 30 mg/kg stood at 81% with Mus musculus [8] and 52% in the data set with Mus musculus [20]. Besides, the solubility in data set [9] is < 2 µg/mL; in data set [26], 242 µg/mL (≈ 595 µM). Further, the figures for the Ki in data set [11], in data set [24] and in [25] were 0.002 µM, 1.58 µM and 0.0024 µM, respectively. The bioavailability in [12] is 80%. The inhibition in vivo at 10 mg/kg in the data set on Mus musculus [14] amounted to 54%; in the data set on Mus musculus [22] it was 56%. Moreover, in data set [16], the CL/F was 16.7 mL/min/kg. In data set [21], this molecule yielded an AUC of 3730 ng·h/mL. In addition, the inhibition in data set [23] was determined as 54%.
Consider `C[C@@H]1C[C@H]2[C@@H]3CCC4=CC(=O)C=C[C@]4(C)[C@@]3(F)[C@@H](O)C[C@]2(C)[C@@]1(O)C(=O)CO` [DEXAMETHASONE], for which the inhibition entry in the data set with Mus musculus [27] was “Active”. For the same molecule, the inhibition in vivo at 1 mg/kg with Mus musculus [28] was found to be 90%.
